Assay outcomes deposited in PubChem by Sanford-Burnham Center for Chemical Genomics.
DNMT1 inh = DNMT1 (human) enzyme inhibition; P26358; DNMT1 molecular beacon, Hinp1I cleavage, fluorescence; inhibition (reported as % activation of signal), % at 10 µM; 0.83% of 360,000 active; AID 588458; in the data active means inhibition above about 50%
SUMO1-SIM PPI = modulators of human SUMO1-mediated protein-protein interactions. SUMO1 binding to a labelled peptide, TR-FRET, 1 h. inhibition, % at 20 µM. 0.33% of 360,000 active; in the data active means inhibition above about 37%
Target sequence (P63165 whole entry, looked up): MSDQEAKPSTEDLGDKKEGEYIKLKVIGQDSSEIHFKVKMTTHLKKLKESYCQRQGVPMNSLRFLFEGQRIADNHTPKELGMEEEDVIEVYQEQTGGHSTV
LMPTP inh = LMPTP (human) inhibition | 0.22% of 360,000 active | recombinant LMPTP-A, OMFP fluorogenic substrate, fluorescence intensity | AID 651560 | P24666 | inhibition, % at 20 µM;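 active means compounds that cut the enzyme signal by at least half of the control window in the single-dose screen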
Target sequence (P24666 whole entry, looked up): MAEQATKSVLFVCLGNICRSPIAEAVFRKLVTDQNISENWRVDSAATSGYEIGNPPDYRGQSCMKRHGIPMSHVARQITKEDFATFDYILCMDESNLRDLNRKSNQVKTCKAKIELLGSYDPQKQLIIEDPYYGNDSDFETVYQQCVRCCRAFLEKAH
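Assay system: LMPTP-A phosphatase enzyme | Input: 0.625 nM enzyme | Also added: Fluorogenic phosphatase substrate OMFP at 400 µM final | Compound dosing: One test concentration per compound, 20 µM, with 3% DMSO overall | Schedule: 50 min enzyme reaction at room temperature, protected from light | Signal: Fluorescence intensity | Benchmarks: no-enzyme and uninhibited controls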
Scp-1 inhibitor = inhibitors of human Scp-1 phosphatase; Recombinant Scp1, phosphopeptide, malachite green phosphate absorbance; AID 493091; inhibition, % at 20 µM; 0.88% of 340,000 active; Q9GZU7;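 active means inhibition above about 50% at 20 µM, limit read from the data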
Target sequence (Q9GZU7 76-261 limits assumed): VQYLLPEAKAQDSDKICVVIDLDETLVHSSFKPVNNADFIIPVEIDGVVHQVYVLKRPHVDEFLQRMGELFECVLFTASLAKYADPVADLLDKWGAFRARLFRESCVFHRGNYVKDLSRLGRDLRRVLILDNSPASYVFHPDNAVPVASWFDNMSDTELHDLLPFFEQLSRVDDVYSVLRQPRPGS
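Test system: SCP-1 phosphatase catalytic domain, residues 76-261; measured by: colorimetric phosphate reagent with accelerator and stabiliser, absorbance at 630 nm; timing: enzyme reaction 45 min at room temperature, colour 5 min, stabilisation 30 min; also added: Phosphorylated 17-residue peptide substrate; compound dosing: one concentration, 20 µM, with 1.0% DMSO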
STEP block = inhibitors of human striatal-enriched phosphatase STEP; P54829; recombinant STEP, OMFP fluorogenic substrate, fluorescence; inhibition, % at 20 µM; 0.25% of 360,000 active; AID 588621;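 active means inhibition at 20 µM, scaled per plate between control wells, above about 37%, limit read from the data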
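System: isolated STEP enzyme; schedule: 20 min enzyme reaction at room temperature, protected from light; medium: Bis-Tris buffer pH 6.0, 2.5 mM DTT, 0.005% Tween 20; signal: fluorescence, 480/540 nm; dosing: single compound dose of 20 µM, 1% DMSO final; also added: OMFP substrate, 25 µM final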
Scp1 confirm = Scp-1 (human) inhibition, single-dose confirmed; 61% of 2,500 active; recombinant SCP-1 catalytic domain, phosphate release, malachite green absorbance; shares compounds with Scp-1 inhibitor; inhibition, % at 20 µM
Scp-1 MG ctr = counter-screen for Scp-1 inhibitors: colorimetric interference; apparent inhibition (interference), % at 20 µM; shares compounds with Scp-1 inhibitor; 2,500 tested, under 10 active; AID 540313; Colorimetric interference counterscreen, malachite green absorbance 630 nm;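 further: compounds added after enzyme reaction finished so only phosphate colour detection is probed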
Scp-1 Tm shift = validation of human Scp-1 inhibitors by thermal shift binding. Recombinant SCP1, Sypro Orange thermal shift Tm. AID 540329. 25% of 1,500 active. thermal shift relative to vanadate control, % at 40 µM. shares compounds with Scp-1 inhibitor;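 active means substances whose mean melting-temperature shift, as a percentage of the reference inhibitor's shift, reaches about 5.3%, limit read from the data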
Each line names hits and unclear results; the compound was inactive in the other large screens (follow-up assays come after a bar, where shown). Rows were chosen to be rich in hits. Some 1.8% of all compounds tested hit in one or more screens of this group.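 How the source made its calls, unless noted: active means inhibition of at least 30% at 20 µM; inactive means the rest.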

Cc1c(CCO)c(=O)[nH]n1S(=O)(=O)c1ccc([N+](=O)[O-])cc1	none
CC1CCCCN1CCNC(=O)C1CC(=O)N(c2ccc(F)c(Cl)c2)C1 (configuration not stated)	none
CC(/C=C/c1ccc(C)o1)=C\C(=O)O	none
CC1CCC(C(C)C)C(OCC[N+](C)(C)C)C1 (configuration not stated)	Scp-1 inhibitor 58 | Scp1 confirm inactive | Scp-1 MG ctr inactive
O=C(COC(=O)/C=C/c1ccco1)NCCN1C(=O)CSC1=O	Scp-1 inhibitor 65 | Scp1 confirm inactive | Scp-1 MG ctr inactive
CC(C)C[C@@H](CN1C(=O)C(=O)NC[C@@H]1CC(C)C)NC(=O)Cc1ccccc1	none | Scp1 confirm inactive | Scp-1 MG ctr inactive
O=C(Cn1cc(COc2ccc(C(=O)c3ccccc3)cc2)nn1)c1ccc(O)cc1	none
C[n+]1cnn2c1SCC1(COC1)C2	Scp-1 inhibitor 104.3 | Scp1 confirm inactive | Scp-1 MG ctr inactive
O=C(CSc1nnc2scc(-c3ccccc3)n12)Nc1nsc(-c2ccccc2)n1	Scp-1 inhibitor 71 | Scp1 confirm 74 | Scp-1 MG ctr inactive | Scp-1 Tm shift inactive
Cc1ccc(OCCCC(=O)NNC(=O)c2ccccn2)cc1	none
CC1CC(C)CN(C(=O)COC(=O)/C=C/c2ccco2)C1 (configuration not stated)	Scp-1 inhibitor 59 | Scp1 confirm 48 | Scp-1 MG ctr inactive | Scp-1 Tm shift inactive
C[n+]1cccc(C(=O)NNC(=O)C23CC4CC(CC(C4)C2)C3)c1	Scp-1 inhibitor 101.7 | Scp1 confirm inactive | Scp-1 MG ctr inactive
COc1ccc(C(=O)CC(=O)c2ccc(OC)cc2)cc1	none
COc1ccc(NC(=O)CSc2nc(-c3ccco3)nc3cc(=O)[nH]n23)cc1Cl	Scp-1 inhibitor 53.2 | Scp1 confirm inactive | Scp-1 MG ctr inactive
O=c1/c(=C/c2ccc(O)c([N+](=O)[O-])c2)sc2nc3ccccc3n12	LMPTP inh 92, Scp-1 inhibitor 81, STEP block 90 | Scp1 confirm 82 | Scp-1 MG ctr inactive | Scp-1 Tm shift 9.9
COc1ccc(NC(=O)CN(c2ccccc2)S(=O)(=O)N(C)C)cc1OC	Scp-1 inhibitor 76 | Scp1 confirm 69 | Scp-1 MG ctr inactive | Scp-1 Tm shift inactive
CC(C)(C)c1ccc(OCCNC(=S)Nc2ccccc2)cc1	Scp-1 inhibitor 56.5 | Scp1 confirm inactive | Scp-1 MG ctr inactive
COc1ccc(-c2sc3ccc(N4CCOCC4)cc3c2C#CC2(O)CCCCC2)cc1	none
O=C(NCc1ccco1)c1ccc2c(=O)n(Cc3ccco3)c(SCC(=O)N3CCCC3)nc2c1	Scp-1 inhibitor 101 | Scp1 confirm 70 | Scp-1 MG ctr inactive | Scp-1 Tm shift inactive
O=C(Nc1ccc2nn(-c3ccccc3)nc2c1)c1ccc(Br)o1	DNMT1 inh 76, Scp-1 inhibitor 93 | Scp1 confirm 90 | Scp-1 MG ctr inactive | Scp-1 Tm shift inactive
CCOC(=O)C1=NN(c2ccccc2C)C2=NC(C)=C(C(=O)OC)C(c3cccc(OC)c3)N12 (configuration not stated)	none
CC(=O)N1CCN(C(=O)CNC(=O)c2ccc(C)s2)CC1	none
Cc1c(C(=O)OC2CCCC2)[nH]c2c1C(=O)CC(c1ccco1)C2 (configuration not stated)	none
Cc1ccc(-c2nc3ccc(C(=O)O)cc3nc2-c2ccc(C)cc2)cc1	Scp-1 inhibitor 61 | Scp1 confirm inactive | Scp-1 MG ctr inactive
O=C(O)Cn1cc(/C=N/NC(=O)c2cc3cc(Br)ccc3o2)c2ccccc21	none
CCOc1ccccc1NC(=O)Cn1cnc2c(nnn2-c2cccc(OC)c2)c1=O	Scp-1 inhibitor 70.8 | Scp1 confirm 58.0 | Scp-1 MG ctr inactive | Scp-1 Tm shift inactive
Cc1ccc2c(CC(=O)OCc3csc(C)n3)coc2c1	none
Cc1cccc(S(=O)(=O)NC(=O)C2(C)CCN2C(=O)c2cccc(F)c2)c1 (configuration not stated)	none (no result: Scp-1 inhibitor)
N#C/C(=C\c1c(N2CCOCC2)nc2ccccn2c1=O)S(=O)(=O)c1ccccc1	Scp-1 inhibitor 53.8 | Scp1 confirm inactive | Scp-1 MG ctr inactive
O=C(Nc1cccc(OC(F)(F)F)c1)[C@@H]1O[C@H](CO)[C@H](O)[C@H](O)[C@H]1O	none (no result: Scp-1 inhibitor)
CCOc1ccc(Nc2ccc(N)c(S(=O)(=O)O)c2)cc1	DNMT1 inh 87, SUMO1-SIM PPI 37, LMPTP inh 74, Scp-1 inhibitor 84, STEP block 81 | Scp1 confirm 66 | Scp-1 MG ctr inactive | Scp-1 Tm shift 20
O=C(OCc1cc(=O)n2cc(Br)ccc2n1)C1COc2ccccc2O1 (configuration not stated)	none
CC(Oc1cccc(Cl)c1)C(=O)Nc1cc(=O)n(C)c(=O)n1C (configuration not stated)	none | Scp1 confirm inactive | Scp-1 MG ctr inactive
CCc1nc(SCC(=O)Nc2ccc(F)cc2)c2c(=O)n(C)c(=O)n(C)c2n1	none
CCC1(c2ccccc2)NC(=O)N(CC(=O)NNC(=O)COc2ccc(Cl)cc2C)C1=O (configuration not stated)	none | Scp1 confirm inactive | Scp-1 MG ctr inactive
COc1cc(/C=N/NC(=O)c2cccc([N+](=O)[O-])c2)ccc1O	Scp-1 inhibitor 88.6 | Scp1 confirm inactive | Scp-1 MG ctr inactive
COC(=O)C1=C(C)N(Cc2ccccc2)C(=NCCc2ccccn2)N[C@H]1c1cccc(F)c1	Scp-1 inhibitor 58.5 | Scp1 confirm inactive | Scp-1 MG ctr inactive
O=C(COC(=O)/C=C/c1ccco1)Nc1ncc(Cl)cc1Cl	Scp-1 inhibitor 57 | Scp1 confirm 56 | Scp-1 MG ctr inactive | Scp-1 Tm shift inactive
Cn1c(=O)c2c(ncn2CC(=O)N2CCN(S(=O)(=O)c3ccc(Cl)cc3)CC2)n(C)c1=O	Scp-1 inhibitor 64.0 | Scp1 confirm inactive | Scp-1 MG ctr inactive
COc1ccc(NS(=O)(=O)c2cccc(C(=O)N3CCCC(C)C3)c2)cc1 (configuration not stated)	none
